Peptide text beside a SMILES is read from it.
What was measured:
[1] = Selectivity for mu opioid receptor over delta opioid receptor in rat brain membranes; format: cell membranes
[2] = biological target: Delta-type opioid receptor (Homo sapiens, UniProt P41143); experiment: Antagonist activity at delta opioid receptor expressed in CHO cells assessed as release of intracellular calcium ions by aequorin luminescence-based calcium assay; format: functional, cell-based
Mu-type opioid receptor [3] = biological target: T1, Mu-type opioid receptor (Rattus norvegicus, UniProt P33535); experiment: Displacement of [3H]DAMGO from mu opioid receptor in rat brain membranes; format: cell membranes
T1 sequence (P33535 whole entry): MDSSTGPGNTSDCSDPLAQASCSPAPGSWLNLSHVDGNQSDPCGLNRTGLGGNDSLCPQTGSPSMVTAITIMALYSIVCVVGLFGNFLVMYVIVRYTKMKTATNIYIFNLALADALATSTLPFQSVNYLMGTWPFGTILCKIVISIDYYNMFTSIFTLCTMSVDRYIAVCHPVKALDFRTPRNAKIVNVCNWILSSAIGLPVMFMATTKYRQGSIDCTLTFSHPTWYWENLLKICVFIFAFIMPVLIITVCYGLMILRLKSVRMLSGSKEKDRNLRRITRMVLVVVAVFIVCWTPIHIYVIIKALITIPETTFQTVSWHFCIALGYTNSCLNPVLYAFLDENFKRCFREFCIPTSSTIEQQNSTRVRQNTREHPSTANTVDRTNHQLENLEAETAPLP

[4] = biological target: Delta-type opioid receptor (Rattus norvegicus, UniProt P33533); experiment: Displacement of [3H]naltrindole from delta opioid receptor in rat brain membranes; format: cell membranes
Delta-type opioid receptor (Rattus norvegicus, UniProt P33533), sequence (P33533 whole entry): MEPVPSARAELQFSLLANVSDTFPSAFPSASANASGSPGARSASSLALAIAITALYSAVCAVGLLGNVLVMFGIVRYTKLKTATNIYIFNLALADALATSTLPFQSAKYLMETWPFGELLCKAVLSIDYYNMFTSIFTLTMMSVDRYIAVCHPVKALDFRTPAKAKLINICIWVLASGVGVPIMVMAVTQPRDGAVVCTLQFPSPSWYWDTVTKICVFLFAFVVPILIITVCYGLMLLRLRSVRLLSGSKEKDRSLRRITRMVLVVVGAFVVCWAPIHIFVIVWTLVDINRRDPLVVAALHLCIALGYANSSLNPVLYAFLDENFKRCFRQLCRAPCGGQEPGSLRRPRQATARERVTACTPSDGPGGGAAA

Mus musculus [5] = experiment: Antinociceptive activity in mouse assessed as paw licking latency at 10 ug, icv in presence of endomorphin-2 by hot plate test; format: functional
Summary of the method: (§1)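 Mouse hot plate test with intracerebroventricular co-injection of endomorphin-2 (3 ug/animal) plus antagonist: naloxone at 5 ug/animal, or analog at 10 ug/animal. Rearing, paw-licking and jumping latencies were measured against saline controls and converted to %MPE = (t1 − t0)/(t2 − t0) × 100, with a 240 s cutoff.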

Mu-type opioid receptor [6] = biological target: T1, Mu-type opioid receptor; experiment: Displacement of [3H]naloxone from mu opioid receptor in rat brain membranes; format: cell membranes
Mus musculus [7] = experiment: Antinociceptive activity in mouse assessed as rearing latency at 10 ug, icv in presence of endomorphin-2 by hot plate test; format: functional; summary of the method: as §1
Mus musculus [8] = experiment: Antinociceptive activity in mouse assessed as jumping latency at 10 ug, icv in presence of endomorphin-2 by hot plate test; format: functional; summary of the method: as §1
Mus musculus [9] = experiment: Antinociceptive activity in mouse assessed as paw licking latency at 10 ug, icv by hot plate test; format: functional
Summary of the method: (§2)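 Mice, single intracerebroventricular peptide injection; hot plate latencies recorded for rearing, paw licking and jumping. Control latencies (t0) taken after saline, test latencies (t1) after peptide. Expressed as %MPE = (t1 − t0)/(t2 − t0) × 100, with a cutoff time (t2) of 240 s.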

Mus musculus [10] = experiment: Antinociceptive activity in mouse assessed as rearing latency at 10 ug, icv by hot plate test; format: functional; summary of the method: as §2
Mus musculus [11] = experiment: Antinociceptive activity in mouse assessed as jumping latency at 10 ug, icv by hot plate test; format: functional; summary of the method: as §2
Mus musculus [12] = experiment: Antinociceptive activity in mouse assessed as jumping latency at 5 ug, icv in presence of endomorphin-2 by hot plate test; format: functional; summary of the method: as §1
Mus musculus [13] = experiment: Antinociceptive activity in mouse assessed as paw licking latency at 5 ug, icv in presence of endomorphin-2 by hot plate test; format: functional; summary of the method: as §1
Mus musculus [14] = experiment: Antinociceptive activity in mouse assessed as rearing latency at 5 ug, icv in presence of endomorphin-2 by hot plate test; format: functional; summary of the method: as §1

Delta-type opioid receptor (Homo sapiens, UniProt P41143), sequence (P41143 whole entry): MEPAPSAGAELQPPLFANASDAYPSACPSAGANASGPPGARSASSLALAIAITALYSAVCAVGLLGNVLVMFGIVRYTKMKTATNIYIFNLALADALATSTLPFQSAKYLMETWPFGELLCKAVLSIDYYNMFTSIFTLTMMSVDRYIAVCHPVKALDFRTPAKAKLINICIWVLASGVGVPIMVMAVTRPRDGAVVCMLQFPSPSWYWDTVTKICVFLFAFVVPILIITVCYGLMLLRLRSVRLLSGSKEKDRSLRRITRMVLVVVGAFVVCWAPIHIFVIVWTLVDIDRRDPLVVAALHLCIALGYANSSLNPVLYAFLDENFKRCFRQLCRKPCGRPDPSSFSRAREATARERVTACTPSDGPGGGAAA

| Structure (SMILES) | IC50 [1] [nM] | EC50 [2] [nM] | IC50 (Mu-type opioid receptor [3]) [nM] | IC50 [4] [nM] | MPE (Mus musculus [5]) [%] | IC50 (Mu-type opioid receptor [6]) [nM] | MPE (Mus musculus [7]) [%] | MPE (Mus musculus [8]) [%] | MPE (Mus musculus [9]) [%] | MPE (Mus musculus [10]) [%] | MPE (Mus musculus [11]) [%] | MPE (Mus musculus [12]) [%] | MPE (Mus musculus [13]) [%] | MPE (Mus musculus [14]) [%] |
| --- | --- | --- | --- | --- | --- | --- | --- | --- | --- | --- | --- | --- | --- | --- |
| CN(CC(=O)N[C@@H](Cc1ccccc1)C(=O)N[C@H](Cc1ccc2ccccc2c1)C(N)=O)C(=O)[C@@H](N)Cc1ccc(O)cc1 | > 6.41 | > 1000 | 1560 | > 10000 |  |  |  |  |  |  |  |  |  |  |
| NC(=O)[C@@H](Cc1ccc2ccccc2c1)NC(=O)[C@H](Cc1ccccc1)NC(=O)[C@@H]1CCCN1C(=O)[C@@H](N)Cc1ccc(O)cc1 (HELM PEPTIDE1{Y.P.F.[O=C([C@@H](Cc1ccc2ccccc2c1)N[*:1])[*:2]].[am]}$$$$V2.0) |  |  |  |  | 2.94 | 19.5 | 5.26 | 17.9 |  |  |  |  |  |  |
| Cc1cc(O)cc(C)c1C[C@H](N)C(=O)N(C)CC(=O)N[C@@H](Cc1ccccc1)C(=O)N[C@H](Cc1ccc2ccccc2c1)C(N)=O (HELM PEPTIDE1{[Cc1cc(O)cc(C)c1C[C@H](N)C(=O)[*:2]].[Sar].F.[O=C([C@@H](Cc1ccc2ccccc2c1)N[*:1])[*:2]].[am]}$$$$V2.0) | > 10000 | > 1000 | 0.01 | > 10000 | 1.89 |  | 3.63 | 11.5 | 0.04 | 0.09 | 1.42 |  |  |  |
| C=CCN1CC[C@]23c4c5ccc(O)c4O[C@H]2C(=O)CC[C@@]3(O)[C@H]1C5 [NALOXONE] |  |  |  |  |  |  |  |  |  |  |  | 2.19 | 0.34 | 0.22 |
| Cc1cc(O)cc(C)c1C[C@H](N)C(=O)N1CCC[C@H]1C(=O)N[C@@H](Cc1ccccc1)C(=O)N[C@H](Cc1ccc2ccccc2c1)C(N)=O (HELM PEPTIDE1{[Cc1cc(O)cc(C)c1C[C@H](N)C(=O)[*:2]].P.F.[O=C([C@@H](Cc1ccc2ccccc2c1)N[*:1])[*:2]].[am]}$$$$V2.0) | 5.09 |  | 1.52 |  | 0.26 |  | 0.13 | 2.26 | 0.09 | 0.18 |  |  |  |  |

From ChEMBL document CHEMBL1141475 (Bioorg Med Chem Lett, 2008)
